# ChEMBL document CHEMBL1165860, “Synthesis and potential cytotoxic activity of new phenanthrylphenol-pyrrolobenzodiazepines” (2010)
# Activity calls are given as the source filed them. The rule behind the calls is not given here.
# Legend:
# [1] = test system: MCF7; experiment: Cell cycle arrest in human MCF7 cells assessed as accumulation at G2/M phase at 2 uM after 24 hrs using propidium iodide staining by flow cytometry; format: functional
# Summary of the method: (§1)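 MCF-7 cells were grown in DMEM with 10% fetal calf serum, penicillin and streptomycin, at 37 °C in 5% CO2. They were treated for 24 h at 2 and 4 µM, with DMSO-treated cells as controls. Cells were trypsinised, fixed in ice-cold 70% ethanol at 4 °C for 30 min, and RNaseA-treated at 37 °C for 30 min. Phases were read by flow cytometry.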
# [2] = test system: MCF7; experiment: Cell cycle arrest in human MCF7 cells assessed as accumulation at G0 phase at 4 uM after 24 hrs using propidium iodide staining by flow cytometry; format: functional; summary of the method: as §1
# [3] = test system: MCF7; experiment: Cell cycle arrest in human MCF7 cells assessed as accumulation at G1 phase at 4 uM after 24 hrs using propidium iodide staining by flow cytometry; format: functional; summary of the method: as §1
# [4] = test system: MCF7; experiment: Cell cycle arrest in human MCF7 cells assessed as accumulation at S phase at 4 uM after 24 hrs using propidium iodide staining by flow cytometry; format: functional; summary of the method: as §1
# [5] = test system: MCF7; experiment: Increase of cytosolic cytochrome c level in human MCF7 cells at 2 uM after 24 hrs by Western blot analysis; format: functional, cell-based
# Summary of the method: (§2)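 MCF-7 cells were grown in DMEM with 10% FCS and penicillin/streptomycin at 37 °C in 5% CO2, then treated for 24 h. Cells were lysed in ice-cold RIPA buffer with protease inhibitors and NaF. Protein was measured by Bradford assay, and 30 µg per lane was run on 12% SDS-PAGE and transferred to PVDF. Antibody steps: primary at 4 °C overnight, HRP secondary 1:2000, chemiluminescent detection.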
# [6] = test system: MCF7; experiment: Increase of cytosolic cytochrome c level in human MCF7 cells at 4 uM after 24 hrs by Western blot analysis; format: functional, cell-based; summary of the method: as §2
# [7] = test system: MCF7; experiment: Induction of apoptosis in human MCF7 cells assessed as increase of caspase 8 activation at 4 uM after 1 hr by […] method; format: functional, cell-based
# Summary of the method: (§3)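 Colorimetric caspase-8 kit on lysates of treated MCF-7 cells. The IETD-pNA substrate was incubated with cell lysate at 37 °C for 1 h, and absorbance was read at 405 nm. Untreated cells served as the control.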
# [8] = test system: MCF7; experiment: Increase of PARP cleavage in human MCF7 cells at 2 uM after 24 hrs by Western blot analysis; format: functional, cell-based; summary of the method: as §2
# [9] = test system: MCF7; experiment: Increase of PARP cleavage in human MCF7 cells at 4 uM after 24 hrs by Western blot analysis; format: functional, cell-based; summary of the method: as §2
# [10] = test system: MCF7; experiment: Cell cycle arrest in human MCF7 cells assessed as accumulation at G0 phase at 2 uM after 24 hrs using propidium iodide staining by flow cytometry; format: functional; summary of the method: as §1
# [11] = test system: MCF7; experiment: Cell cycle arrest in human MCF7 cells assessed as accumulation at G2/M phase at 4 uM after 24 hrs using propidium iodide staining by flow cytometry; format: functional; summary of the method: as §1
# [12] = test system: MCF7; experiment: Cell cycle arrest in human MCF7 cells assessed as accumulation at G1 phase at 2 uM after 24 hrs using propidium iodide staining by flow cytometry; format: functional; summary of the method: as §1
# [13] = test system: MCF7; experiment: Cell cycle arrest in human MCF7 cells assessed as accumulation at S phase at 2 uM after 24 hrs using propidium iodide staining by flow cytometry; format: functional; summary of the method: as §1
# [14] = test system: MCF7; experiment: Cell cycle arrest in human MCF7 cells assessed as accumulation at G0 phase after 24 hrs using propidium iodide staining by flow cytometry; format: functional, cell-based; summary of the method: as §1
# [15] = test system: MCF7; experiment: Induction of apoptosis in human MCF7 cells assessed as DNA fragmentation at 4 uM after 24 hrs using ethidium bromide staining by agarose gel electrophoresis; format: functional, cell-based
# Summary of the method: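 1.5×10⁶ MCF-7 cells in 60 mm dishes were treated for 24 h and lysed in 10 mM Tris-HCl pH 7.5, 10 mM EDTA, 0.5% Triton X-100. The supernatant was digested with RNase A and proteinase K for 2 h at 37 °C. DNA was isolated by phenol–chloroform extraction and ethanol precipitation, run on 1% agarose with a 100 bp marker, and stained with ethidium bromide under UV.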
# [16] = test system: MCF7; experiment: Induction of p53 expression in human MCF7 cells; format: functional, cell-based
# [17] = test system: MCF7; experiment: Induction of apoptosis in human MCF7 cells assessed as increase of caspase 8 activation at 2 uM after 1 hr by […] method; format: functional, cell-based; summary of the method: as §3
# [18] = test system: MCF7; experiment: Induction of apoptosis in human MCF7 cells assessed as increase of caspase 9 activation at 4 uM after 1 hr by fluorimetry based assay; format: functional, cell-based
# [19] = test system: MCF7; experiment: Cytotoxicity against human MCF7 cells at 2 uM after 24 hrs by MTT assay relative to control; format: functional
# Summary of the method: (§4)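 MCF-7 cells were seeded at 10,000 cells/well in DMEM with 10% fetal calf serum. They were exposed to 0.5, 1, 2 and 4 µM for 24 h. MTT reduction to formazan was read at 570 nm, with untreated controls taken as 100% viability. DMSO-treated cells served as an additional control.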
# [20] = test system: MCF7; experiment: Cytotoxicity against human MCF7 cells at 4 uM after 24 hrs by MTT assay relative to control; format: functional, cell-based; summary of the method: as §4
# [21] = test system: Nucleic Acid; experiment: Inhibition of Escherichia coli pBR322 DNA cleavage after 16 hrs by RED100-restriction endonuclease digestion assay; format: nucleic-acid assay
# Summary of the method: (§5)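 pBR322 DNA was preincubated with compound at final 2, 4, 8, 16 and 32 µM for 16 h at 37 °C. BamHI (10 U/µl) in BamHI buffer was then added for 2 h at 37 °C. Products were separated on agarose in 0.5× Tris–acetate EDTA at 80 V for 1 h and stained with ethidium bromide. Cut and uncut DNA served as controls.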
# [22] = test system: Nucleic Acid; experiment: Inhibition of Escherichia coli pBR322 DNA cleavage at 16 uM after 16 hrs by RED100-restriction endonuclease digestion assay; format: nucleic-acid assay; summary of the method: as §5
# [23] = test system: MCF7; experiment: Decrease of cyclin D1 level in human MCF7 cells at 2 uM after 24 hrs by Western blot analysis; format: functional, cell-based
# Summary of the method: (§6)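 MCF-7 cells were treated at 2 or 4 µM for 24 h, then lysed in ice-cold RIPA buffer with protease inhibitors and NaF. Protein was quantified by Bradford. Thirty µg per lane was run on 12% SDS-PAGE and transferred to PVDF. Membranes were blocked 2 h, given primary antibody overnight at 4 °C, then HRP secondary (1:2000) for 1 h. Bands were detected by chemiluminescence.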
# [24] = test system: MCF7; experiment: Decrease of cyclin D1 level in human MCF7 cells at 4 uM after 24 hrs by Western blot analysis; format: functional, cell-based; summary of the method: as §6
# [25] = test system: MCF7; experiment: Induction of apoptosis in human MCF7 cells assessed as increase of caspase 9 activation at 2 uM after 1 hr by fluorimetry based assay; format: functional, cell-based
# [26] = test system: MCF7; experiment: Induction of apoptosis in human MCF7 cells assessed as increase of caspase 9 activation at 2 to 4 uM after 1 hr by fluorimetry based assay in presence of caspase 9 inhibitor LEHD-CHO; format: functional, cell-based
# [27] = test system: MCF7; experiment: Cytotoxicity against human MCF7 cells at 1 uM after 24 hrs by MTT assay relative to control; format: functional; summary of the method: as §4
inhibition [21],SMILES,Activity [1] [%],Activity [2] [%],Activity [3] [%],Activity [4] [%],Activity [5],Activity [6],Activity [7],Activity [8],Activity [9],Activity [10] [%],Activity [11] [%],Activity [12] [%],Activity [13] [%],Activity [14],Activity [15],Activity [16],Activity [17],Activity [18],Activity [20],other results
,COc1cc2c(cc1O)N=C[C@@H]1CCCN1C2=O,13.1,8.07,75.28,14.16,Active,Active,Active,Active,Active,3.19,3.5,65.98,20.26,,,,,,,
Dose-dependent effect,COc1cc2c(cc1OCCCCOc1ccc(-c3cc4ccccc4c4ccccc34)cc1)N=C[C@@H]1CCCN1C2=O,4.25,20.86,70.3,5.5,Active,Active,Active,Active,Active,15.08,2.94,66.31,12.45,Dose-dependent effect,Active,Active,Active,Active,Active,Activity [19]: <=50%; inhibition [22]: 100%
Dose-dependent effect,COc1cc2c(cc1OCCCCCOc1ccc(-c3cc4ccccc4c4ccccc34)cc1)N=C[C@@H]1CCCN1C2=O,2.61,22.71,69.07,4.86,Active,Active,Active,Active,Active,13.08,2.46,75.84,7.76,Dose-dependent effect,Active,Active,Active,Active,Active,Activity [23]: Active; Activity [24]: Active; Activity [25]: Active; Activity [26]: inactive; Activity [27]: <=50%; inhibition [22]: 100%
